Assay [1] deals with GABA A receptor alpha-6/beta-2/gamma-2 (Homo sapiens, UniProt P18507+P47870+Q16445). The assay can be described thus: Displacement of [3H]-Ro-15-4513 from GABA-A receptor alpha-6-beta-2-gamma-2 subunits expressed in Sf9 cells. In outline: (§1)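 Membranes from Sf-9 cells infected (MOI 3) with baculoviruses for α1, α3 or α6 plus β2 and γ2 subunits, harvested 60 h postinfection. Binding in normal saline with 6 nM [3H]flunitrazepam (α1, α3) or [3H]Ro 15-4513 (α6), 50 µg membrane protein, varying test ligand. Incubated 60 min at 4 °C, filtered, scintillation counted.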
On the technique in general: Loss of bound radioactivity is the signal in a displacement assay; it reports binding, not function.

Assay [2] deals with Mus musculus. Kind of assay: Acute electroshock physical dependence activity was evaluated; A=Active at 15 mg/Kg. It counts as functional, organism-based.
In assay [3] the test system is Mus musculus. Kind of assay: Ethanol potentiation activity was measured as loss of righting reflex in male CF-1 mice after oral administration. Format: functional.
The subject of assay [4] is Mus musculus. Kind of assay: Ethanol potentiation activity was measured as loss of traction response in male CF-1 mice after oral administration. Format: functional.
Assay [5] has as its system Rattus norvegicus. The assay can be described thus: Antagonistic activity against metrazole-induced clonic convulsions in rat after ip injection. It counts as functional.
The species entered for assay [6] is Rattus norvegicus. Kind of assay: In vitro [36Cl]-uptake in rat cerebrocortical synaptoneurosomes. Format: functional. More on the design: unit not given here. A digest of the protocol: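 Rat cerebrocortical synaptoneurosomes (1 mg protein) preincubated 5 min at 30 °C, then mixed with medium containing 0.2 µCi Na36Cl/mL, 118 mM NaCl, 5 mM KCl, 1.8 mM MgSO4, 20 mM Hepes/Tris pH 7.0, ± drug (methanol ≤0.4%). Uptake stopped after 5 s with ice-cold buffer, rapid filtration, four washes, radioactivity counted.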

Assay [7] has as its target T1, GABA-A receptor; alpha-1/beta-2/gamma-2 (Homo sapiens, UniProt P14867+P18507+P47870).
T1 sequence (P14867 whole entry): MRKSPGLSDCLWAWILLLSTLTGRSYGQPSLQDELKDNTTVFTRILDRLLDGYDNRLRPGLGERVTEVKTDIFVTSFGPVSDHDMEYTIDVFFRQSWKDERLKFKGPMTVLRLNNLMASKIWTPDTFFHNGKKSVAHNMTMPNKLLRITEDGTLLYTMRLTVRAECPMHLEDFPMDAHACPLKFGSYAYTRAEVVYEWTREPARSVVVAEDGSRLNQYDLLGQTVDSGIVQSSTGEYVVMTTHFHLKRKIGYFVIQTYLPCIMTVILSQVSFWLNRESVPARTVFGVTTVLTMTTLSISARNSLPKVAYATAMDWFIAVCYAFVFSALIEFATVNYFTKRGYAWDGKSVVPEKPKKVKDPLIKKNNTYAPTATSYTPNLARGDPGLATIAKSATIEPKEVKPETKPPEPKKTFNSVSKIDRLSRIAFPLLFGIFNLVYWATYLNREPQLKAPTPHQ
T1 sequence (P47870 whole entry): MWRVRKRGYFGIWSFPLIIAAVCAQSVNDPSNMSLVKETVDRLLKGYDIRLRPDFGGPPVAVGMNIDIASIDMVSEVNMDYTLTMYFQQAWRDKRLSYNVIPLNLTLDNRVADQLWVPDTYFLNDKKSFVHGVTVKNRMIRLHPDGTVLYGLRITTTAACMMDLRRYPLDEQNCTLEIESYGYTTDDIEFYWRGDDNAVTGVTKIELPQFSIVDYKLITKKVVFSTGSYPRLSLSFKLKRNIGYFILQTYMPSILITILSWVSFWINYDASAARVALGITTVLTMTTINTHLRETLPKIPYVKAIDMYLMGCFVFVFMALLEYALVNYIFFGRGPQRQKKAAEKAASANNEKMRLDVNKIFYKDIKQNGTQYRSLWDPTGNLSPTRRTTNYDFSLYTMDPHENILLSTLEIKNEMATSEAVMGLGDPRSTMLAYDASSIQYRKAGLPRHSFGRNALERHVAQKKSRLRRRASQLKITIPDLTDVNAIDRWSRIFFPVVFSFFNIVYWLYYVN
T1 sequence (P18507 whole entry): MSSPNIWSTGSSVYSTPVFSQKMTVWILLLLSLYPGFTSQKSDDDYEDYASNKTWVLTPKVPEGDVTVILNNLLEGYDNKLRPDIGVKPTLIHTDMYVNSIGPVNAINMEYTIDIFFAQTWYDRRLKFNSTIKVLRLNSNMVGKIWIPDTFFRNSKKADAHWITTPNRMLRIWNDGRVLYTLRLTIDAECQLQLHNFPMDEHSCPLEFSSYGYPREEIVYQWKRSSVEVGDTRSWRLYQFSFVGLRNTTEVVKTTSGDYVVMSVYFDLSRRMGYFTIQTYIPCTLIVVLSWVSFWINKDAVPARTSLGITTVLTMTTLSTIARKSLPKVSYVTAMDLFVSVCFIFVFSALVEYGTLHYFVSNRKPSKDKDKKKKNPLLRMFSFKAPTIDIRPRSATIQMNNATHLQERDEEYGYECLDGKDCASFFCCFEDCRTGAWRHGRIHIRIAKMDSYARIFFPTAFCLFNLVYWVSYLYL
Kind of assay: Displacement of [3H]Flunitrazepam from GABA-A receptor alpha-1-beta-2-gamma-2 subunits expressed in Sf9 cells.

Assay [8] addresses GABA-A receptor; anion channel. The assay can be described thus: Inhibition of [3H]flunitrazepam binding to GABA-A receptor of rat cortical membranes. Format: cell membranes, Membrane.
The target of assay [9] is T2, GABA A receptor alpha-3/beta-2/gamma-2 (Homo sapiens, UniProt P18507+P34903+P47870).
T2 sequence (P47870 whole entry): T1 sequence (P47870 whole entry)
T2 sequence (P18507 whole entry): T1 sequence (P18507 whole entry)
T2 sequence (P34903 whole entry): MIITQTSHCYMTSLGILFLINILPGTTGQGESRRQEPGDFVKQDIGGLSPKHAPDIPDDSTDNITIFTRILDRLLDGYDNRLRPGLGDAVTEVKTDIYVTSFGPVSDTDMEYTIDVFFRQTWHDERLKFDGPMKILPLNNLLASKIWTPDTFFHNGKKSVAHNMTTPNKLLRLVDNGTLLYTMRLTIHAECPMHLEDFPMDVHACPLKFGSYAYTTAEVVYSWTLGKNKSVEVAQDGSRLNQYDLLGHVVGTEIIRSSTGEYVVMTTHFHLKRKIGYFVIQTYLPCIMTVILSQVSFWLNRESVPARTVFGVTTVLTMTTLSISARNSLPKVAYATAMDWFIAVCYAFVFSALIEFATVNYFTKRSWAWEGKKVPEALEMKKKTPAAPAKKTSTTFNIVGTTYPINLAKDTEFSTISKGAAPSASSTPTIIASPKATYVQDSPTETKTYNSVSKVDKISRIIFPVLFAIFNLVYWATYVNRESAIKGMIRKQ
Kind of assay: (§2) Displacement of [3H]flunitrazepam from GABA-A receptor alpha-3-beta-2-gamma-2 subunits expressed in Sf9 cells. In outline: as §1

Assay [10] deals with GABA-A receptor; anion channel (Rattus norvegicus) (UniProt O09028+P15431+P18506+P18508+P19969+P20236+P23574+P23576+P28471+P28473+P30191+P62813+P63079+P63138+Q91ZM7+Q9ES14). As to conditions: Brain, Brain membranes.
Assay [11] concerns the target T1, GABA-A receptor; alpha-1/beta-2/gamma-2. Kind of assay: Displacement of [3H]flunitrazepam from GABA-A receptor alpha-1-beta-2-gamma-2 subunits expressed in Sf9 cells. A digest of the protocol:
as §1

Assay [12] has as its target T2, GABA A receptor alpha-3/beta-2/gamma-2. The description is as §2. In outline:
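Sf-9 cells were co-infected with baculoviruses for α3, β2 and γ2 subunits at MOI 3 and harvested 60 h postinfection to prepare membranes. Binding used 6 nM [3H]flunitrazepam, 50 µg membrane protein and varying test ligand concentrations in normal saline (NaCl/KCl/MgCl2/CaCl2/Hepes, pH 7.2). Incubation ran 60 min at 4 °C, followed by glass-fibre filtration, four cold-saline washes and scintillation counting.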
The source holds these as a separate data set.

Assay [13] is filed under the species Mus musculus. The assay can be described thus: Acute electroshock physical dependence activity was evaluated; IA=Inactive. Format: functional, organism-based. A digest of the protocol:
(§3)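 Male CF-1 mice, 10/group, dosed sc twice daily (0800, and 1600 at twice the 0800 dose) for 3 days. 24 h after last dose, iv flumazenil 2.5 mg/kg in 5% aqueous N,N-dimethylacetamide. Electroshock seizure threshold (MA50) measured 5 min later versus saline-treated, flumazenil-injected controls. Compound scored active if threshold lowered beyond control interval.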

Assay [14] deals with Mus musculus. Kind of assay: In vivo antagonistic activity against benzodiazepine in mice after ip administration. It counts as functional. A digest of the protocol: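 Male CF-1 mice injected ip simultaneously with triazolam 1 mg/kg and test compound starting at […], in 0.25% aqueous methyl cellulose. Loss of traction scored 15 min later. Absence of triazolam effect indicated antagonism; lower doses at 0.5 log intervals then tested to establish ED50.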

The species named for assay [15] is Mus musculus. Kind of assay: Acute electroshock physical dependence activity was evaluated; A=Active. It counts as functional, organism-based. In outline: as §3

Each structure is given as a SMILES string. The source made the active and inactive calls.

The text below walks through data of ChEMBL document CHEMBL1129282, “High-affinity partial agonist imidazo[1,5-a]quinoxaline amides, carbamates, and ureas at the gamma-aminobutyric acid A/benzodiazepine receptor complex” (J Med Chem, 1996).

Chain of GABA A receptor alpha-6/beta-2/gamma-2 (Q16445 whole entry, one chain of several): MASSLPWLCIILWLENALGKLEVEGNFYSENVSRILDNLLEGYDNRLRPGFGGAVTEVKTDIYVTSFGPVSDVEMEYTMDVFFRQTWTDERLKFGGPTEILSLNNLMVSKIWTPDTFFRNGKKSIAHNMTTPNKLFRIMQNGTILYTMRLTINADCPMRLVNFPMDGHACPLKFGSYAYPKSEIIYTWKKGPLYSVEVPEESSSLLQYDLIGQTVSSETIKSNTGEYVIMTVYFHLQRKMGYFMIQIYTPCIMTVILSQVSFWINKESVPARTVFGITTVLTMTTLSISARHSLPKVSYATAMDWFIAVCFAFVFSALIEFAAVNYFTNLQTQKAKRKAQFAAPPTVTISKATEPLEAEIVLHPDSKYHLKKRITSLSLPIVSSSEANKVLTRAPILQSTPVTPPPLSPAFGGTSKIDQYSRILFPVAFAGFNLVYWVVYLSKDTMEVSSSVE

As usually defined, the Ki is the dissociation constant of the complex between target and ligand, obtained from inhibition or displacement. A word on the ED50: it is the midpoint of the dose-response relation. `CN1C(=O)CN=C(c2ccccc2)c2cc(Cl)ccc21` [DIAZEPAM]: the inhibitory constant (Ki) in assay [1] is more than 7000 nM. Also, the outcome in assay [2] was Active. The figures for the 50% effective dose (ED50) in assay [3], in assay [4] and in assay [5] were 0.86 mg/kg, 0.54 mg/kg and 0.5 mg/kg, respectively. Besides, in assay [6], the 36Cl- uptake was 1.
For `Cc1cccc2c1N(C(=O)N1CCOCC1)Cc1c(-c3noc(C4CC4)n3)ncn1-2`, the inhibition constant Ki is 4.7 nM in assay [7], 4.6 nM in [8] and 30 nM in [9]. Moreover, in [5], the ED50 was found to be 5.2 mg/kg. In assay [6], the 36Cl- uptake amounted to 0.7. For the same compound, in assay [10], the [35S] TBPS shift was determined as 0.51.
Turning to `CCNC(=O)N1Cc2c(-c3noc(C4CC4)n3)ncn2-c2ccccc21`, the inhibition constant (Ki) was 4.5 nM in assay [11], 3.5 nM in [8] and 15 nM in assay [12]. In addition, the result in assay [13] was inactive. Also, the 50% effective dose (ED50) in [3] was more than 30 mg/kg; in assay [4], more than 30 mg/kg; in [14], more than 30 mg/kg; in [5] it was 5.3 mg/kg. Besides, the 36Cl- uptake in assay [6] stood at 0.22. The [35S] TBPS shift in assay [10] turned out to be 0.72.
Take `CN(C)C(=O)N1Cc2c(-c3noc(C4CC4)n3)ncn2-c2ccccc21` [PNU-91571]: the Ki in assay [11] was 1.7 nM; in assay [8] it was 1 nM; in assay [12], 3.5 nM. In addition, the outcome in assay [13] was inactive. Also, the ED50 in assay [3] is more than 30 mg/kg; in assay [4], 27 mg/kg; in assay [14], 1 mg/kg; in assay [5], 21 mg/kg. Besides, the 36Cl- uptake in [6] is 0.68. Besides, the [35S] TBPS shift in assay [10] turned out to be 0.69.
For the compound `O=C(N1CCOCC1)N1Cc2c(-c3noc(C4CC4)n3)ncn2-c2cccc(F)c21`, the inhibition constant Ki was 0.17 nM in [7], 0.48 nM in [8], 0.51 nM in [9] and 13 nM in assay [1]. Moreover, in assay [15], the result was Active. In assay [5], this compound returned a 50% effective dose (ED50) of 6.2 mg/kg. For the same compound, in [6], the 36Cl- uptake is 0.42. Besides, the [35S] TBPS shift in [10] stood at 0.66.
As to `O=C(c1ccccc1)N1Cc2c(-c3noc(C4CC4)n3)ncn2-c2ccccc21`, the values for the Ki in assay [7] and in assay [1] were 0.3 nM and 1140 nM, respectively. This compound also gave an ED50 in assay [5] of 42 mg/kg. Further, in assay [10], the [35S] TBPS shift was 0.54.
